Source: PubChem
Only some compounds are listed: those with a hit (about 1.5% of all), similar ones and a draw of the others.
TRAIL sens C8 – caspase-8 TRAIL sensitization | NB7+C8 cells + TRAIL, ATPlite viability luminescence | inhibition (viability loss, TRAIL sensitization), % at 10 µM | actives 1% (n = 360,000) | AID 624354;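 active = compounds causing at least 50% loss of cell viability in the single-dose screen, relative to plate controls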
FLuc inh counter – inhibits firefly luciferase, flagging false hits in luciferase inhibition screens; P08659; ATPLite firefly luciferase biochemical luminescence, 10 min; inhibition, % at 10 µM; actives 1.5% (n = 200,000);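 active = inhibition above about 50% when tested at 10 µM, limit read from the data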
Target sequence (P08659 whole entry, looked up): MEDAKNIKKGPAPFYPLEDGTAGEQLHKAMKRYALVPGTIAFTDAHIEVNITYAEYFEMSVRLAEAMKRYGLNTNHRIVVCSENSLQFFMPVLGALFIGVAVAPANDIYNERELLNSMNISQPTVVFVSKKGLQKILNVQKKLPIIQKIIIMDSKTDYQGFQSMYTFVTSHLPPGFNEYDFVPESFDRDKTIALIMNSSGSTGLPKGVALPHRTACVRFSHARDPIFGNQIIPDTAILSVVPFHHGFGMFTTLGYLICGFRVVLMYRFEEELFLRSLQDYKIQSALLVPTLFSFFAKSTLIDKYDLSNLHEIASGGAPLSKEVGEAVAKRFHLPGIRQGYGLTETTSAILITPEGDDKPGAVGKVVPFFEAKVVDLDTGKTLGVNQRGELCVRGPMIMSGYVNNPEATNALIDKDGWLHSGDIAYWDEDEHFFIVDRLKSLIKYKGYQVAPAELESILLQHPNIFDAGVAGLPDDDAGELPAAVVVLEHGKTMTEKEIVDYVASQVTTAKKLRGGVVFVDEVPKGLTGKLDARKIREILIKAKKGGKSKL
FLuc stim CS – firefly luciferase counter-screen for stimulation assays; P08659; ATPlite luciferase biochemical, luminescence, 10 min; 0 = ATP-free wells, 1 = DMSO control; activation factor at 10 µM; 200,000 tested, under 10 active;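 active = luciferase activation factor, scaled between plate controls, of at least 2 with compound at 10 µM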
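System: Luciferase/luciferin detection reagent, cell-free biochemical luciferase assay | Medium: PBS buffer for ATP | Dosing: Test compounds dosed from 2 mM stocks in 100% DMSO | Timing: 10 min at ambient temperature | Signal: Luminescence measurement of luciferase light output | Evaluation: Luciferase activation, seen as luminescence increase over controls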
PPC-1+TRAIL kill – kills PPC-1 cancer cells in the presence of TRAIL; PPC-1 cells + TRAIL, ATPLite viability luminescence; cell killing (% activity), % at 4 µM or 5 µM; actives 0.41% (n = 220,000); AID 1443;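 active = cell killing above 50% in the first pass at 4 µM, then a duplicate retest at 5 µM averaging 50% or more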
Numbers stand for hits; n = inactive; x = no result given.

SMILES	TRAIL sens C8	FLuc inh counter	FLuc stim CS	PPC-1+TRAIL kill
COc1cc(/C=N/N=C(N)N)ccc1OCc1ccc(Cl)cc1	n	n	n	n
COc1ccc(N2CCN(C(=O)CSc3ccccc3)CC2)cc1	n	n	n	n
c1ccc(-c2ncc3c(ccc4ccccc43)n2)cc1	83.8	89.2	n	77.8
Cc1cc(C(=O)CSc2nncn2C)c(C)n1-c1ccccc1	n	68.6	n	n
Oc1cccc(-c2nc3ccccc3s2)c1	n	71	n	n
CCOC(=O)c1sc(NC(=O)c2cccc(S(=O)(=O)N3CCc4ccccc43)c2)c(C#N)c1C	46.2	x	x	n
COC(=O)[C@]12CCCCC=C1N(Cc1cccc3ccccc13)C(=O)[C@H](CC(=O)NCc1ccc(OC)c(OC)c1)C2	63	x	x	x
CCOn1c(=O)c(-c2ccc(Br)cc2)[n+]([O-])c2ccccc21	n	x	x	x
Cc1ccc(S(=O)(=O)N2C[C@H]3[C@H]4C(=O)N(C5CCCCC5)C(=O)[C@H]4CC(=O)[C@H]3[C@@H]2c2cccc3ccccc23)cc1	60	x	x	x
O=[N+]([O-])c1ccc(-[n+]2ccc3ccccc3c2)c([N+](=O)[O-])c1	55	x	x	x
CN(C)c1ccc(N=Nc2nc3ccccc3n2C)cc1	95	x	x	n
Cc1ccnc(NC(=O)/C=C/c2ccccc2[N+](=O)[O-])c1	x	72.7	n	n
O=C(O)/C=C/c1cccc(NC(=O)c2ccccc2)c1	n	x	x	n
Cc1ccc(-c2cc(-c3ccccc3)no2)cc1	55	x	x	x
O=C(Nc1ccccc1C(=O)N/N=C/c1ccco1)c1ccccc1	n	76	n	n
CCOC(=O)COc1ccc2ccccc2c1/C=C/[N+](=O)[O-]	n	n	n	n
COc1ccc2cc(/C=N/NC(=O)c3ccc(CN(c4cccc(Cl)c4Cl)S(C)(=O)=O)cc3)c(Cl)nc2c1	n	n	n	50.6
CCc1ccc2oc(-c3cc(N)cc(C)c3O)nc2c1	n	61.9	n	n
COc1cccc(N(C(=O)CCl)C(C(=O)NCCc2ccccc2)c2cccs2)c1 (centres undefined)	96	n	n	n
O=C1c2cccc3c([N+](=O)[O-])ccc(c23)C(=O)N1c1ccc(Cl)cn1	n	n	n	n
O=C(CSc1nnc(-c2ccccc2Cl)o1)Nc1ccc2c(c1)OCCO2	n	n	n	n
COc1ccc2cc(C(=O)N/N=C/c3sc4ccccc4c3O)ccc2c1	n	71.9	n	n
COc1ccc(/C(N)=N/OC(=O)c2cccs2)cc1OC	n	n	n	x
CC(=O)c1ccc(NC(=O)Nc2cccnc2)cc1	52.3	x	x	x
Cc1ccn2c(NC(=O)c3ccccc3)c(-c3ccccc3)nc2c1	n	x	x	x
SMILES	TRAIL sens C8	FLuc inh counter	FLuc stim CS	PPC-1+TRAIL kill
COc1cc(SC#N)ccc1N=Cc1c(C)[nH]n(-c2ccc(C)c(C)c2)c1=O	80	n	n	n
CCOC(=O)N=Nc1c(O)n(CC(=O)OC)c2ccccc12	n	n	n	n
Cn1c(C(=O)N2CCCC(C(=O)N3CCN(C(=O)c4ccco4)CC3)C2)cc2sccc21 (centres undefined)	n	n	n	n
N/C(=N\OC(=O)c1cccs1)c1cccc(Br)c1	n	87.2	n	n
FC(F)(F)c1ccc2c(c1)nc1n2CCCC1	n	n	n	n
O=C(NCc1ccccc1)C(c1cccc2ccccc12)n1c(=O)c(-c2ccco2)nc2ccccc21 (centres undefined)	n	x	x	x
O=C1c2ccccc2C(=O)c2c(Nc3ccc(CCO)cc3)ccc(O)c21	n	x	x	n
CCC1SC(=NC(=O)c2ccc(Cl)c(Cl)c2)NC1=O (centres undefined)	n	59.0	n	n
COc1ccc(C(=O)N/C(=C\c2ccccc2)C(=O)NCc2cccnc2)cc1	n	x	x	x
COc1ncccc1-c1nnn(-c2ccc(Cl)c(Cl)c2)n1	n	n	n	n
COc1ccc(CCNC(=O)c2ccc(CNS(=O)(=O)c3ccccc3)cc2)cc1OC	n	n	n	n
CC(/C=N/NC(=O)c1cccs1)=C\c1ccco1	n	56.7	n	n
N/C(CCS(=O)(=O)c1ccc(Cl)cc1)=N\OC(=O)c1ccccc1Cl	n	x	x	n
O=C(O)COn1c(-c2ccccc2)nc2ccc(Cl)cc21	n	68	n	n
COCCCn1cc(CN(C)C2CN(Cc3cn(CCCOC)nn3)S(=O)(=O)C2)nn1 (centres undefined)	n	x	x	x
c1ccc(CSc2ccc(-c3ccco3)nn2)cc1	59	83	n	n
Cn1nc(C(F)(F)F)c(C(=O)Nc2ccc(F)cc2F)c1Sc1ccc(Cl)cc1	n	n	n	n
Cc1c(C(=O)NCc2cccc(C(F)(F)F)c2)sc(=O)n1Cc1ccc(F)cc1	n	x	x	x
CC(=O)N(Cc1ccc(F)cc1)C1=C(NCc2ccccc2)C(=O)c2ccccc2C1=O	97	n	n	n
Cc1cccc(-c2nnc(SCC(=O)N3CCOCC3)o2)c1	n	x	x	x
CC(C)Nc1ncnc2c1cnn2-c1ccccc1	n	79	n	x
CCN1/C(=C/c2ccc3cc(C)ccc3[n+]2CC)Sc2ccc3sccc3c21	94	x	x	x
CC(=O)Oc1cccc(-c2nc3ccccc3c(=O)o2)c1	n	n	n	n
O=C(Cc1ccccc1)Nc1ccc(S(=O)(=O)N2CCOCC2)cc1	n	x	x	x
CN(C)C(=O)C1C2NC(=S)N(c3ccccc3)C1(C)Oc1ccccc12 (centres undefined)	n	n	n	n
SMILES	TRAIL sens C8	FLuc inh counter	FLuc stim CS	PPC-1+TRAIL kill
COC(=O)c1cc(=O)n(CCc2ccc(OC)cc2)c(=Nc2ccc(F)c(Cl)c2)s1	n	n	n	n
Cc1ccc(-c2nc(-c3ccccn3)no2)cc1[N+](=O)[O-]	52	x	x	n
Cc1ccc(C(=O)COC(=O)c2cccc(NC(=O)c3ccc([N+](=O)[O-])cc3[N+](=O)[O-])c2)cc1	n	96	n	n
O=C(COc1ccc2c(c1)OCO2)Nc1nccs1	53	x	x	x
O=C1/C(=N\S(=O)(=O)c2cccs2)C([n+]2cccc(Cc3ccccc3)c2)=C([O-])c2ccccc21	48	x	x	n
Cc1ccc2nc(N(CCCN(C)C)C(=O)c3ccc(S(=O)(=O)N4CCc5ccccc5C4)cc3)sc2c1	76.5	x	x	x
Cc1cc(C(=O)CSc2nncs2)c(C)n1Cc1ccco1	n	73.8	n	n
O=C(N/N=C/c1ccc(N2CCOCC2)cc1)c1ccc(NS(=O)(=O)c2cccs2)cc1	n	n	n	n
Cc1cccc(/C(N)=N/OC(=O)c2ccc(F)cc2)c1	n	96.6	n	n
C/C(=N\NC(=O)c1ccccc1O)c1ccc(Br)s1	54.4	78.7	n	n
CCNC(=O)CN(C1CCCCC1)S(C)(=O)=O	n	n	n	n
O=C(Nc1nc2ccc(S(=O)(=O)N3CCCC3)cc2s1)c1ccccn1	n	n	n	n
N/C(=N\OC(=O)c1cccc(Cl)c1)c1cccnc1	63.5	68.3	n	n
Cc1ccccc1-c1nc(-c2cccnc2)no1	n	n	n	n
Cc1ccc2sc(NC(=O)c3cccc(N4C(=O)CCC4=O)c3)nc2c1C	n	x	x	x
COc1ccc2cc(-c3ccsc3)ncc2c1	n	x	x	x
